Experimental data: ChEMBL document CHEMBL3576819, “Design, synthesis, biological evaluation and molecular docking studies of phenylpropanoid derivatives as potent anti-hepatitis B virus agents” (Eur J Med Chem, 2015)

How the values were obtained:
[1] = system: Hepatitis B virus; experiment: Antiviral activity against Hepatitis B virus infected in human HepG2.2.15 cells assessed as inhibition of HBeAg secretion at 75 uM after 6 days by ELISA; format: functional; conditions: HepG2 2.2.15, 144 h
Method in brief: (§1)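 HepG2.2.15 cells (MEM, 10% FBS, 380 µg/ml G418) seeded at 1×10^5 cells/ml, held 24 h at 37 °C, then treated with various drug concentrations; medium with drug renewed every 3 d for up to 9 d. Culture medium sampled on days 3, 6 and 9, stored at -20 °C, and assayed for secreted antigen. Lamivudine as positive control; IC50 = 50% inhibition of secretion; means of at least two experiments.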

[2] = system: Hepatitis B virus; experiment: Antiviral activity against Hepatitis B virus infected in human HepG2.2.15 cells assessed as inhibition of HBeAg secretion at 150 uM after 9 days by ELISA; format: functional; conditions: HepG2 2.2.15, 216 h; method in brief: as §1
[3] = system: Hepatitis B virus; experiment: Antiviral activity against Hepatitis B virus infected in human HepG2.2.15 cells assessed as inhibition of HBeAg secretion at 75 uM after 9 days by ELISA; format: functional; conditions: HepG2 2.2.15, 216 h; method in brief: as §1
[4] = system: Hepatitis B virus; experiment: Antiviral activity against Hepatitis B virus infected in human HepG2.2.15 cells assessed as cell survival at 150 uM after 9 days (reference value: 100%); format: functional; conditions: HepG2 2.2.15, 216 h
Method in brief: (§2)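 HepG2.2.15 cells (MEM, 10% FBS, 380 µg/ml G418, 37 °C, 5% CO2) seeded at 1×10^5 cells/ml, cultured 24 h, then exposed to various drug concentrations; drug-containing medium renewed every 3 d. OD read at 450 nm after 9 days; percent cell death calculated; CC50 = concentration killing 50% of cells. Means of at least two experiments.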

[5] = Selectivity index, ratio of CC50 for human HepG2.2.15 cells to IC50 for Hepatitis B virus infected in human HepG2.2.15 cells assessed as inhibition of HBsAg secretion; format: functional
Method in brief: (§3)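 Selectivity index computed as CC50/IC50, with CC50 from cell death of HepG2.2.15 cells after 9 days of treatment (OD 450 nm) and IC50 from 50% inhibition of HBeAg or HBsAg secretion in the same cells; medium with drug renewed every 3 d.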

[6] = system: Hepatitis B virus; experiment: Antiviral activity against Hepatitis B virus infected in human HepG2.2.15 cells assessed as inhibition of HBeAg secretion at 150 uM after 3 days by ELISA; format: functional; conditions: HepG2 2.2.15, 72 h; method in brief: as §1
[7] = system: Hepatitis B virus; experiment: Antiviral activity against Hepatitis B virus infected in human HepG2.2.15 cells assessed as cell survival at 300 uM after 9 days (reference value: 100%); format: functional; conditions: HepG2 2.2.15, 216 h; method in brief: as §2
[8] = system: Hepatitis B virus; experiment: Antiviral activity against Hepatitis B virus infected in human HepG2.2.15 cells assessed as inhibition of HBeAg secretion at 300 uM after 3 days by ELISA; format: functional; conditions: HepG2 2.2.15, 72 h; method in brief: as §1
[9] = system: Hepatitis B virus; experiment: Antiviral activity against Hepatitis B virus infected in human HepG2.2.15 cells assessed as inhibition of HBsAg secretion at 75 uM after 3 days by ELISA; format: functional; conditions: HepG2 2.2.15, 72 h; method in brief: as §1
[10] = system: Hepatitis B virus; experiment: Antiviral activity against Hepatitis B virus infected in human HepG2.2.15 cells assessed as inhibition of HBsAg secretion at 150 uM after 9 days by ELISA; format: functional; conditions: HepG2 2.2.15, 216 h; method in brief: as §1
[11] = system: Hepatitis B virus; experiment: Antiviral activity against Hepatitis B virus infected in human HepG2.2.15 cells assessed as inhibition of HBsAg secretion at 37.5 uM after 9 days by ELISA; format: functional; conditions: HepG2 2.2.15, 216 h; method in brief: as §1
[12] = Cytotoxicity against human HepG2.2.15 cells assessed as cell death after 9 days by MTT assay; format: cell-based, HepG2 2.2.15; method in brief: as §2
[13] = system: Hepatitis B virus; experiment: Antiviral activity against Hepatitis B virus infected in human HepG2.2.15 cells assessed as inhibition of HBeAg secretion at 37.5 uM after 6 days by ELISA; format: functional; conditions: HepG2 2.2.15, 144 h; method in brief: as §1
[14] = system: Hepatitis B virus; experiment: Antiviral activity against Hepatitis B virus infected in human HepG2.2.15 cells assessed as inhibition of HBsAg secretion at 75 uM after 9 days by ELISA; format: functional; conditions: HepG2 2.2.15, 216 h; method in brief: as §1
[15] = system: Hepatitis B virus; experiment: Antiviral activity against Hepatitis B virus infected in human HepG2.2.15 cells assessed as cell survival at 75 uM after 9 days (reference value: 100%); format: functional; conditions: HepG2 2.2.15, 216 h; method in brief: as §2
[16] = system: Hepatitis B virus; experiment: Antiviral activity against Hepatitis B virus infected in human HepG2.2.15 cells assessed as inhibition of HBsAg secretion at 150 uM after 3 days by ELISA; format: functional; conditions: HepG2 2.2.15, 72 h; method in brief: as §1
[17] = system: Hepatitis B virus; experiment: Antiviral activity against Hepatitis B virus infected in human HepG2.2.15 cells assessed as cell survival at 37.5 uM after 9 days (reference value: 100%); format: functional; conditions: HepG2 2.2.15, 216 h; method in brief: as §2
[18] = system: Hepatitis B virus; experiment: Antiviral activity against Hepatitis B virus infected in human HepG2.2.15 cells assessed as inhibition of HBsAg secretion at 300 uM after 6 days by ELISA; format: functional; conditions: HepG2 2.2.15, 144 h; method in brief: as §1
[19] = system: Hepatitis B virus; experiment: Antiviral activity against Hepatitis B virus infected in human HepG2.2.15 cells assessed as inhibition of HBsAg secretion by ELISA; format: functional, organism-based; conditions: HepG2 2.2.15; method in brief: as §1
[20] = system: Hepatitis B virus; experiment: Antiviral activity against Hepatitis B virus infected in human HepG2.2.15 cells assessed as inhibition of HBeAg secretion by ELISA; format: functional, organism-based; conditions: HepG2 2.2.15; method in brief: as §1
[21] = system: Hepatitis B virus; experiment: Antiviral activity against Hepatitis B virus infected in human HepG2.2.15 cells assessed as inhibition of HBsAg secretion at 75 uM after 6 days by ELISA; format: functional; conditions: HepG2 2.2.15, 144 h; method in brief: as §1
[22] = system: Hepatitis B virus; experiment: Antiviral activity against Hepatitis B virus infected in human HepG2.2.15 cells assessed as inhibition of HBeAg secretion at 37.5 uM after 9 days by ELISA; format: functional; conditions: HepG2 2.2.15, 216 h; method in brief: as §1
[23] = Selectivity index, ratio of CC50 for human HepG2.2.15 cells to IC50 for Hepatitis B virus infected in human HepG2.2.15 cells assessed as inhibition of HBeAg secretion; format: functional; method in brief: as §3
[24] = system: Hepatitis B virus; experiment: Antiviral activity against Hepatitis B virus infected in human HepG2.2.15 cells assessed as inhibition of HBsAg secretion at 150 uM after 6 days by ELISA; format: functional; conditions: HepG2 2.2.15, 144 h; method in brief: as §1
[25] = system: Hepatitis B virus; experiment: Antiviral activity against Hepatitis B virus infected in human HepG2.2.15 cells assessed as inhibition of HBeAg secretion at 300 uM after 9 days by ELISA; format: functional; conditions: HepG2 2.2.15, 216 h; method in brief: as §1
[26] = system: Hepatitis B virus; experiment: Antiviral activity against Hepatitis B virus infected in human HepG2.2.15 cells assessed as inhibition of HBsAg secretion at 37.5 uM after 6 days by ELISA; format: functional; conditions: HepG2 2.2.15, 144 h; method in brief: as §1
[27] = system: Hepatitis B virus; experiment: Antiviral activity against Hepatitis B virus infected in human HepG2.2.15 cells assessed as inhibition of HBeAg secretion at 37.5 uM after 3 days by ELISA; format: functional; conditions: HepG2 2.2.15, 72 h; method in brief: as §1
[28] = system: Hepatitis B virus; experiment: Antiviral activity against Hepatitis B virus infected in human HepG2.2.15 cells assessed as inhibition of HBsAg secretion at 37.5 uM after 3 days by ELISA; format: functional; conditions: HepG2 2.2.15, 72 h; method in brief: as §1
[29] = system: Hepatitis B virus; experiment: Antiviral activity against Hepatitis B virus infected in human HepG2.2.15 cells assessed as inhibition of HBeAg secretion at 75 uM after 3 days by ELISA; format: functional; conditions: HepG2 2.2.15, 72 h; method in brief: as §1
[30] = system: Hepatitis B virus; experiment: Antiviral activity against Hepatitis B virus infected in human HepG2.2.15 cells assessed as inhibition of HBeAg secretion at 150 uM after 6 days by ELISA; format: functional; conditions: HepG2 2.2.15, 144 h; method in brief: as §1
[31] = system: Hepatitis B virus; experiment: Antiviral activity against Hepatitis B virus infected in human HepG2.2.15 cells assessed as inhibition of HBsAg secretion at 300 uM after 9 days by ELISA; format: functional; conditions: HepG2 2.2.15, 216 h; method in brief: as §1
[32] = system: Hepatitis B virus; experiment: Antiviral activity against Hepatitis B virus infected in human HepG2.2.15 cells assessed as inhibition of HBsAg secretion at 300 uM after 3 days by ELISA; format: functional; conditions: HepG2 2.2.15, 72 h; method in brief: as §1
[33] = system: Hepatitis B virus; experiment: Antiviral activity against Hepatitis B virus infected in human HepG2.2.15 cells assessed as inhibition of HBeAg secretion at 300 uM after 6 days by ELISA; format: functional; conditions: HepG2 2.2.15, 144 h; method in brief: as §1

SMILES | inhibition at 75 µM [1] | inhibition at 150 µM [2] | inhibition at 75 µM [3] | viability at 150 µM [4] | Ratio CC50/IC50 [5] | inhibition at 150 µM [6] | viability at 300 µM [7] | inhibition at 300 µM [8] | inhibition at 75 µM [9] | inhibition at 150 µM [10] | inhibition at 37.5 µM [11] | CC50 at 216 h [12] | inhibition at 37.5 µM [13] | inhibition at 75 µM [14] | viability at 75 µM [15] | inhibition at 150 µM [16] | viability at 37.5 µM [17] | inhibition at 300 µM [18] | IC50 [19] | IC50 [20] | also measured
O=C(/C=C/c1ccc2c(c1)OCO2)O/N=C/c1cccs1 | 32% | 51.5% | 42.9% | 92.2% | 3.51 | 33.5% | 79.4% | 51.3% | 32.1% | 63.1% | 29.7% | 266 µM | 20.6% | 52% | 105% | 46.3% | 112% | 87.5% | 75.8 µM | 118 µM | inhibition at 75 µM [21]: 45.4%; inhibition at 37.5 µM [22]: 25.4%; Ratio CC50/IC50 [23]: 2.26; inhibition at 150 µM [24]: 63.2%; inhibition at 300 µM [25]: 71.6%; inhibition at 37.5 µM [26]: 29.6%; inhibition at 37.5 µM [27]: 15.9%; inhibition at 37.5 µM [28]: 20.4%; inhibition at 75 µM [29]: 25.7%; inhibition at 150 µM [30]: 46.1%; inhibition at 300 µM [31]: 88.1%; inhibition at 300 µM [32]: 58.3%; inhibition at 300 µM [33]: 63.2%
COc1cc(/C=C/C(=O)O/N=C/c2cccs2)cc2c1OCO2 | 33.8% | 57.9% | 48.9% | 97.5% | 9.1 | 33.8% | 95.6% | 41.9% | 35.5% | 68.2% | 29.7% | 677 µM | 16.1% | 56.1% | 107% | 46.6% | 119% | 67.3% | 74.4 µM | 105 µM | inhibition at 75 µM [21]: 37.4%; inhibition at 37.5 µM [22]: 29.2%; Ratio CC50/IC50 [23]: 6.47; inhibition at 150 µM [24]: 50.7%; inhibition at 300 µM [25]: 65.8%; inhibition at 37.5 µM [26]: 23.3%; inhibition at 37.5 µM [27]: 12.7%; inhibition at 37.5 µM [28]: 19.1%; inhibition at 75 µM [29]: 25.6%; inhibition at 150 µM [30]: 40%; inhibition at 300 µM [31]: 77.9%; inhibition at 300 µM [32]: 59.3%; inhibition at 300 µM [33]: 51.1%
